ChEMBL document CHEMBL1208662, “Antimicrobial activity and a SAR study of some novel benzimidazole derivatives bearing hydrazone moiety” (Eur J Med Chem, 2010)
≈ marks a conversion by molar mass, not a printed value.

Assays:
Salmonella typhimurium = experiment: Antimicrobial activity against Salmonella Typhimurium by broth microdilution method; type: functional, Salmonella enterica subsp. enterica serovar Typhimurium; conditions: Salmonella enterica
How it was run: (§1)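 CLSI M7-A7 broth microdilution, two-fold serial dilutions 800 down to 1.5625 μg/mL in Mueller–Hinton broth, pH 7. Compounds dissolved in DMSO; DMSO-only solvent control. Overnight cultures at 35 ± 1 °C, inoculum matched to McFarland 0.5, final 0.5-2.5 × 10^5 cfu/mL. MIC taken as last well without growth, µg/mL. Run twice. Chloramphenicol reference.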

Bacillus subtilis = experiment: Antimicrobial activity against Bacillus subtilis by broth microdilution method; type: functional; how it was run: as §1
Proteus vulgaris = experiment: Antimicrobial activity against Proteus vulgaris by broth microdilution method; type: functional; how it was run: as §1
Listeria monocytogenes = experiment: Antimicrobial activity against Listeria monocytogenes by broth microdilution method; type: functional; how it was run: as §1
Staphylococcus aureus = experiment: Antimicrobial activity against Staphylococcus aureus by broth microdilution method; type: functional; how it was run: as §1
Candida tropicalis = experiment: Antimicrobial activity against Candida tropicalis by broth microdilution method; type: functional
How it was run: (§2)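 Yeasts grown overnight at 35 ± 1 °C in Sabouraud dextrose broth. Tested by CLSI M7-A7 broth microdilution in Sabouraud dextrose broth, pH 7, two-fold serial dilutions 800 down to 1.5625 μg/mL of DMSO-dissolved compound. DMSO-only control. Inoculum matched to McFarland 0.5, final 0.5-2.5 × 10^5 cfu/mL. MIC is last well without growth, µg/mL. Duplicate readings. Ketoconazole reference.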

Candida albicans = experiment: Antimicrobial activity against Candida albicans by broth microdilution method; type: functional; how it was run: as §2
Escherichia coli [1] = experiment: Antimicrobial activity against Escherichia coli 35218 by broth microdilution method; type: functional; how it was run: as §1
Pseudomonas aeruginosa = experiment: Antimicrobial activity against Pseudomonas aeruginosa by broth microdilution method; type: functional; how it was run: as §1
Klebsiella pneumoniae = experiment: Antimicrobial activity against Klebsiella pneumoniae by broth microdilution method; type: functional; how it was run: as §1
Escherichia coli [2] = experiment: Antimicrobial activity against Escherichia coli 25922 by broth microdilution method; type: functional; how it was run: as §1
Enterococcus faecalis = experiment: Antimicrobial activity against Enterococcus faecalis by broth microdilution method; type: functional; how it was run: as §1
Nakaseomyces glabratus = experiment: Antimicrobial activity against Candida glabrata by broth microdilution method; type: functional; how it was run: as §2
[3] = Toxicity in Artemia salina after 24 hrs; type: organism-based; conditions: in vivo

SMILES | MIC (Salmonella typhimurium) [µg/mL] | MIC (Bacillus subtilis) [µg/mL] | MIC (Proteus vulgaris) [µg/mL] | MIC (Listeria monocytogenes) [µg/mL] | MIC (Staphylococcus aureus) [µg/mL] | MIC (Candida tropicalis) [µg/mL] | MIC (Candida albicans) [µg/mL] | MIC (Escherichia coli [1]) [µg/mL] | MIC (Pseudomonas aeruginosa) [µg/mL] | MIC (Klebsiella pneumoniae) [µg/mL] | MIC (Escherichia coli [2]) [µg/mL] | MIC (Enterococcus faecalis) [µg/mL] | MIC (Nakaseomyces glabratus) [µg/mL] | LC50 at 24 h [3] [µg/mL]
O=C(N/N=C/c1ccccc1)c1ccc(-c2nc3ccccc3[nH]2)cc1 | 12.5 (≈ 36.7 µM) | 25 (≈ 73.4 µM) | 50 (≈ 147 µM) | 400 (≈ 1180 µM) | 25 (≈ 73.4 µM) | 100 (≈ 294 µM) | 50 (≈ 147 µM) | 25 (≈ 73.4 µM) | 25 (≈ 73.4 µM) | 25 (≈ 73.4 µM) | 100 (≈ 294 µM) | 12.5 (≈ 36.7 µM) | 100 (≈ 294 µM) | –
O=C(N/N=C/c1ccc(O)cc1)c1ccc(-c2nc3ccccc3[nH]2)cc1 | 25 (≈ 70.1 µM) | 25 (≈ 70.1 µM) | 25 (≈ 70.1 µM) | 400 (≈ 1120 µM) | 50 (≈ 140 µM) | 100 (≈ 281 µM) | 100 (≈ 281 µM) | 25 (≈ 70.1 µM) | 25 (≈ 70.1 µM) | 25 (≈ 70.1 µM) | 100 (≈ 281 µM) | 25 (≈ 70.1 µM) | 100 (≈ 281 µM) | –
CN(C)c1ccc(/C=N/NC(=O)c2ccc(-c3nc4ccccc4[nH]3)cc2)cc1 | 25 (≈ 65.2 µM) | 25 (≈ 65.2 µM) | 50 (≈ 130 µM) | 200 (≈ 522 µM) | 50 (≈ 130 µM) | 100 (≈ 261 µM) | 100 (≈ 261 µM) | 25 (≈ 65.2 µM) | 25 (≈ 65.2 µM) | 50 (≈ 130 µM) | 100 (≈ 261 µM) | 25 (≈ 65.2 µM) | 50 (≈ 130 µM) | –
O=C(N/N=C/c1ccc(Cl)cc1)c1ccc(-c2nc3ccccc3[nH]2)cc1 | 6.25 (≈ 16.7 µM) | 25 (≈ 66.7 µM) | 25 (≈ 66.7 µM) | 100 (≈ 267 µM) | 12.5 (≈ 33.3 µM) | 50 (≈ 133 µM) | 50 (≈ 133 µM) | 25 (≈ 66.7 µM) | 25 (≈ 66.7 µM) | 12.5 (≈ 33.3 µM) | 100 (≈ 267 µM) | 12.5 (≈ 33.3 µM) | 50 (≈ 133 µM) | > 1000
O=C(N/N=C/c1ccc(Br)cc1)c1ccc(-c2nc3ccccc3[nH]2)cc1 | 12.5 (≈ 29.8 µM) | 25 (≈ 59.6 µM) | 25 (≈ 59.6 µM) | 200 (≈ 477 µM) | 25 (≈ 59.6 µM) | 50 (≈ 119 µM) | 100 (≈ 239 µM) | 25 (≈ 59.6 µM) | 25 (≈ 59.6 µM) | 12.5 (≈ 29.8 µM) | 50 (≈ 119 µM) | 12.5 (≈ 29.8 µM) | 100 (≈ 239 µM) | > 1000
O=C(N/N=C/c1ccc(F)cc1)c1ccc(-c2nc3ccccc3[nH]2)cc1 | 6.25 (≈ 17.4 µM) | 25 (≈ 69.8 µM) | 50 (≈ 140 µM) | 200 (≈ 558 µM) | 50 (≈ 140 µM) | 50 (≈ 140 µM) | 100 (≈ 279 µM) | 25 (≈ 69.8 µM) | 50 (≈ 140 µM) | 25 (≈ 69.8 µM) | 50 (≈ 140 µM) | 25 (≈ 69.8 µM) | 100 (≈ 279 µM) | –
Cc1ccc(/C=N/NC(=O)c2ccc(-c3nc4ccccc4[nH]3)cc2)cc1 | 6.25 (≈ 17.6 µM) | 50 (≈ 141 µM) | 25 (≈ 70.5 µM) | 200 (≈ 564 µM) | 25 (≈ 70.5 µM) | 100 (≈ 282 µM) | 100 (≈ 282 µM) | 25 (≈ 70.5 µM) | 50 (≈ 141 µM) | 12.5 (≈ 35.3 µM) | 100 (≈ 282 µM) | 12.5 (≈ 35.3 µM) | 100 (≈ 282 µM) | > 1000
COc1ccc(/C=N/NC(=O)c2ccc(-c3nc4ccccc4[nH]3)cc2)cc1 | 6.25 (≈ 16.9 µM) | 25 (≈ 67.5 µM) | 50 (≈ 135 µM) | 200 (≈ 540 µM) | 25 (≈ 67.5 µM) | 50 (≈ 135 µM) | 100 (≈ 270 µM) | 25 (≈ 67.5 µM) | 25 (≈ 67.5 µM) | 25 (≈ 67.5 µM) | 50 (≈ 135 µM) | 12.5 (≈ 33.7 µM) | 50 (≈ 135 µM) | –
O=C(N/N=C/c1ccc([N+](=O)[O-])cc1)c1ccc(-c2nc3ccccc3[nH]2)cc1 | 12.5 (≈ 32.4 µM) | 50 (≈ 130 µM) | 50 (≈ 130 µM) | 200 (≈ 519 µM) | 25 (≈ 64.9 µM) | 100 (≈ 259 µM) | 50 (≈ 130 µM) | 25 (≈ 64.9 µM) | 50 (≈ 130 µM) | 25 (≈ 64.9 µM) | 100 (≈ 259 µM) | 25 (≈ 64.9 µM) | 100 (≈ 259 µM) | –
O=C(N/N=C/c1ccc(C(F)(F)F)cc1)c1ccc(-c2nc3ccccc3[nH]2)cc1 | 12.5 (≈ 30.6 µM) | 50 (≈ 122 µM) | 50 (≈ 122 µM) | 200 (≈ 490 µM) | 25 (≈ 61.2 µM) | 50 (≈ 122 µM) | 100 (≈ 245 µM) | 25 (≈ 61.2 µM) | 50 (≈ 122 µM) | 25 (≈ 61.2 µM) | 100 (≈ 245 µM) | 12.5 (≈ 30.6 µM) | 100 (≈ 245 µM) | –
O=C(O)c1ccc(/C=N/NC(=O)c2ccc(-c3nc4ccccc4[nH]3)cc2)cc1 | 25 (≈ 65 µM) | 50 (≈ 130 µM) | 100 (≈ 260 µM) | 400 (≈ 1040 µM) | 50 (≈ 130 µM) | 200 (≈ 520 µM) | 200 (≈ 520 µM) | 50 (≈ 130 µM) | 100 (≈ 260 µM) | 50 (≈ 130 µM) | 200 (≈ 520 µM) | 50 (≈ 130 µM) | 200 (≈ 520 µM) | –
N#Cc1ccc(/C=N/NC(=O)c2ccc(-c3nc4ccccc4[nH]3)cc2)cc1 | 12.5 (≈ 34.2 µM) | 50 (≈ 137 µM) | 50 (≈ 137 µM) | 200 (≈ 547 µM) | 25 (≈ 68.4 µM) | 50 (≈ 137 µM) | 100 (≈ 274 µM) | 25 (≈ 68.4 µM) | 50 (≈ 137 µM) | 12.5 (≈ 34.2 µM) | 100 (≈ 274 µM) | 12.5 (≈ 34.2 µM) | 100 (≈ 274 µM) | –
O=C(N[C@H](CO)[C@H](O)c1ccc([N+](=O)[O-])cc1)C(Cl)Cl [CHLORAMPHENICOL] | 12.5 (≈ 38.7 µM) | 12.5 (≈ 38.7 µM) | 50 (≈ 155 µM) | 50 (≈ 155 µM) | 12.5 (≈ 38.7 µM) | – | – | 12.5 (≈ 38.7 µM) | 50 (≈ 155 µM) | 12.5 (≈ 38.7 µM) | 12.5 (≈ 38.7 µM) | 12.5 (≈ 38.7 µM) | – | –
CC(=O)N1CCN(c2ccc(OCC3COC(Cn4ccnc4)(c4ccc(Cl)cc4Cl)O3)cc2)CC1 (configuration not stated) [KETOCONAZOLE] | – | – | – | – | – | 50 (≈ 94.1 µM) | 50 (≈ 94.1 µM) | – | – | – | – | – | 25 (≈ 47 µM) | –
